{"data": "Assay results of several laboratories", "ALOX5": "Polyunsaturated fatty acid 5-lipoxygenase (ALOX5, Homo sapiens, UniProt P09917)", "dxs": "dxs (Pseudomonas aeruginosa, UniProt Q9KGU7)", "ACE": "Angiotensin-converting enzyme (ACE, Oryctolagus cuniculus, UniProt P12822)", "note": "Lines come from different studies, so protocols differ."}
{"SMILES": "COc1cc2c(cc1OC)CN(CCc1ccc(NC(=O)c3cccc4c(=O)c5cccc(OC)c5[nH]c34)cc1)CC2", "target": "Mu-type opioid receptor (OPRM1, Homo sapiens, UniProt P35372)", "read-out": "cell-free assay", "endpoint": "Ki", "result": "> 10 µM"}
{"SMILES": "C=CCOc1ccc(C(=O)/C=C/c2cccc(F)c2)c(OS(C)(=O)=O)c1I", "target": "ALOX5", "read-out": "enzyme activity", "action": "inhibitor", "endpoint": "IC50", "result": "34.6 µM"}
{"SMILES": "CC(=O)P(=O)(O)OCCc1cn([C@H](Cc2ccccc2)C(=O)O)nn1", "target": "dxs", "read-out": "enzyme activity", "action": "inhibitor", "endpoint": "Ki", "result": "2.6 µM"}
{"SMILES": "C=CCOc1ccc(C(=O)/C=C/c2ccc(OC)cc2)c(OS(C)(=O)=O)c1I", "target": "ALOX5", "read-out": "enzyme activity", "action": "inhibitor", "endpoint": "IC50", "result": "38.3 µM"}
{"SMILES": "CCN1CCN(Cc2ccc(Nc3ncc(F)c(-c4cc(F)c5nc6n(c5c4)[C@H](C)CCC6)n3)nc2)CC1", "target": "Multidrug and toxin extrusion protein 2 (SLC47A2, Homo sapiens, UniProt Q86VL8)", "read-out": "enzyme activity", "action": "inhibitor", "endpoint": "IC50", "result": "0.0654 µM"}
{"SMILES": "N[C@@H](Cc1c[nH]cn1)C(=O)N[C@@H](CC(=O)O)C(=O)N[C@@H](CS)C(=O)N[C@@H](Cc1ccccc1)C(=O)O", "target": "ACE", "read-out": "enzyme activity", "action": "inhibitor", "endpoint": "IC50", "result": "4.5 µM"}
{"SMILES": "N=C(N)NCCC[C@H](NC(=O)[C@H](Cc1ccccc1)NC(=O)[C@@H]1CCCN1C(=O)[C@H](CO)NC(=O)[C@@H]1CCCN1C(=O)[C@@H](N)Cc1ccccc1)C(=O)O", "target": "ACE", "read-out": "enzyme activity", "action": "inhibitor", "endpoint": "IC50", "result": "81.3 µM"}
{"SMILES": "CCCCOP(=O)(O)C(C)=O", "target": "dxs", "read-out": "enzyme activity", "action": "inhibitor", "endpoint": "Ki", "result": "1.84 µM"}
{"SMILES": "COc1ccc(CCCCC(=O)C(F)(F)C(F)(F)F)cc1", "target": "Cytosolic phospholipase A2 (PLA2G4A, Homo sapiens, UniProt P47712)", "read-out": "enzyme activity", "action": "inhibitor", "endpoint": "IC50", "result": "26.2 µM"}
{"SMILES": "COC(=O)C1=CO[C@@H](O[C@@H]2O[C@H](CO)[C@@H](O)[C@H](O)[C@H]2O)[C@@H]2C(CO)=CC[C@H]12", "target": "Cystathionine beta-synthase (CBS, Homo sapiens, UniProt P35520)", "read-out": "binding", "method": "MST", "endpoint": "Kd", "result": "38.4 µM"}
{"SMILES": "CCCCOc1cc(C(=O)NCCN(CC)CC)c2ccccc2n1", "target": "PKD2L1 (Homo sapiens, UniProt Q9P0L9, F549I)", "read-out": "ion current", "action": "inhibitor", "method": "patch clamp", "endpoint": "IC50", "result": "76.2 µM"}
{"SMILES": "Cn1c(=O)n(CCCCN2CCC3(CC2)OCc2ccccc23)c2ccccc21", "target": "Sodium-dependent serotonin transporter (Slc6a4, Rattus norvegicus, UniProt P31652)", "read-out": "ligand displacement", "method": "radioligand", "setting": "cell membranes", "endpoint": "Ki", "result": "2.83 µM"}
{"SMILES": "CC(C)C[C@H](N)C(=O)N[C@@H](Cc1c[nH]c2ccccc12)C(=O)N[C@@H](CC(=O)O)C(=O)N1CCC[C@H]1C(=O)N1CCC[C@H]1C(=O)N[C@@H](CCC(=O)O)C(=O)NCC(=O)N[C@@H](C)C(=O)N1CCC[C@H]1C(=O)O", "target": "ACE", "read-out": "enzyme activity", "action": "inhibitor", "endpoint": "IC50", "result": "207 µM"}
